Source: ChEMBL document CHEMBL1157028, “Synthesis and anti-inflammatory activity of novel (substituted)benzylidene acetone oxime ether derivatives: molecular modeling study” (Eur J Med Chem, 2010)

How the values were obtained:
Rattus norvegicus [1] = experiment: Antiinflammatory activity in Wistar rat assessed as inhibition of carrageenan-induced paw edema at equimolar ip dose relative […] diclofenac sodium administered 1 hr before carrageenan challenge measured after 3 hrs relative to control; type: functional
Outline: (§1)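 Wistar rats (100–120 g), 5 per group, were dosed ip either at equimolar […] or at three graded doses to derive ED50. Vehicle-only rats served as controls. After 1 h, 0.05 mL 1% carrageenin in saline (made 24 h earlier) was injected subplantar into the right hind paw and saline into the left. At 3 h, rats were killed and both paws cut and weighed. Right-over-left % weight increase gave % oedema reduction versus control.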

Rattus norvegicus [2] = experiment: Antiinflammatory activity in Wistar rat assessed as inhibition of carrageenan-induced paw edema at 30 mg/kg, ip administered 1 hr before carrageenan challenge measured after 3 hrs relative to control; type: functional; conditions: route intraperitoneal; outline: as §1
Rattus norvegicus [3] = experiment: Antiinflammatory activity in Wistar rat assessed as inhibition of carrageenan-induced paw edema at 75 mg/kg, ip administered 1 hr before carrageenan challenge measured after 3 hrs relative to control; type: functional; conditions: route intraperitoneal; outline: as §1
Rattus norvegicus [4] = experiment: Antiinflammatory activity in Wistar rat assessed as inhibition of carrageenan-induced paw edema at 37 mg/kg, ip administered 1 hr before carrageenan challenge measured after 3 hrs relative to control; type: functional; conditions: route intraperitoneal; outline: as §1
Rattus norvegicus [5] = experiment: Antiinflammatory activity in ip dosed Wistar rat assessed as inhibition of carrageenan-induced paw edema administered 1 hr before carrageenan challenge measured after 3 hrs relative to control; type: functional; outline: as §1
Mus musculus [6] = experiment: Analgesic activity in Swiss albino mouse assessed as inhibition of acetic acid-induced writhing at 100 mg/kg, po administered 2 hrs before acetic acid challenge measured after 20 mins relative to control; type: functional
Outline: (§2)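 Swiss albino mice of either sex (20–25 g), in groups of 6, were housed at 22 ± 2 °C on a 12 h light/dark cycle. Drug was given orally and vehicle alone to negative controls. After 2 h, 0.2 mL 3% acetic acid was injected ip. Writhes were counted over 20 min, and % reduction in writhe number versus the control group was calculated.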

Mus musculus [7] = experiment: Analgesic activity in Swiss albino mouse assessed as inhibition of acetic acid-induced writhing at 37 mg/kg, po administered 2 hrs before acetic acid challenge measured after 20 mins relative to control; type: functional; outline: as §2
Rattus norvegicus [8] = experiment: Gastrointestinal toxicity in Wistar rat assessed as length of elongated ulcer at equimolar po dose relative […] diclofenac sodium qd for 5 days measured after 10 hrs last post dose; type: organism-based; conditions: in vivo
Outline: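 Rats, 5 per group, were given oral equimolar doses ([…]) daily for 5 days. They were killed by ether overdose 10 h after the last dose. Stomachs were rinsed with saline, opened along the greater curvature and examined under a ×10 hand lens. Ulcer number and summed ulcer length were recorded per animal, and the mean was taken as ulcer index.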

[9] = Acute toxicity in ip dosed Wistar rat assessed as mortality after 24 hrs; type: organism-based; conditions: in vivo
[10] = Therapeutic index, ED50 for antiinflammatory activity to LD50 for acute toxicity in Wistar rat; conditions: read-out: TI
Rattus norvegicus [11] = experiment: Antiinflammatory activity in Wistar rat assessed as inhibition of carrageenan-induced paw edema at 50 mg/kg, ip administered 1 hr before carrageenan challenge measured after 3 hrs relative to control; type: functional; conditions: route intraperitoneal; outline: as §1
Mus musculus [12] = experiment: Analgesic activity in Swiss albino mouse assessed as inhibition of acetic acid-induced writhing at 50 mg/kg, po administered 2 hrs before acetic acid challenge measured after 20 mins relative to control; type: functional; outline: as §2
Rattus norvegicus [13] = experiment: Antiinflammatory activity in Wistar rat assessed as inhibition of carrageenan-induced paw edema at […], ip administered 1 hr before carrageenan challenge measured after 3 hrs relative to control; type: functional; outline: as §1
Rattus norvegicus [14] = experiment: Antiinflammatory activity in Wistar rat assessed as inhibition of carrageenan-induced paw edema at 45 mg/kg, ip administered 1 hr before carrageenan challenge measured after 3 hrs relative to control; type: functional; conditions: route intraperitoneal; outline: as §1
Mus musculus [15] = experiment: Analgesic activity in Swiss albino mouse assessed as inhibition of acetic acid-induced writhing at 45 mg/kg, po administered 2 hrs before acetic acid challenge measured after 20 mins relative to control; type: functional; outline: as §2

Row | SMILES | inhibition (INH) (Rattus norvegicus [1]) | further results
1 | CC(/C=C/c1ccccc1)=N\OCC(N)=O | 49.71% | 
2 | CC(/C=C/c1ccc(Cl)cc1)=N\OCC(=O)NN | 21.76% | 
3 | COc1ccc(/C=C/C(C)=N/OC(C)C(=O)NN)cc1 (centres undefined) | 38.76% | 
4 | CCOC(=O)C(C)O/N=C(C)/C=C/c1ccc(OC)cc1 (centres undefined) | 21.66% | 
5 | CC(/C=C/c1ccc(Cl)cc1)=N\OCC(=O)Nc1ccc(Cl)cc1 | 40.89% | 
6 | CC(/C=C/c1ccccc1)=N\OCC(=O)O | 45.62% | 
7 | COc1ccc(/C=C/C(C)=N/OC(C)C(=O)NC(C)C)cc1 (centres undefined) | 27.53% | 
8 | COc1ccc(/C=C/C(C)=N/OC(C)C(N)=O)cc1 (centres undefined) | 58.53% | 
9 | CC(/C=C/c1ccccc1)=N\OCC(=O)NC(C)C | 30.93% | 
10 | CC(/C=C/c1ccccc1)=N\OC(C)C(N)=O (centres undefined) | 63.23% | inhibition in vivo at 30 mg/kg (Rattus norvegicus [2]): 37.7%; inhibition in vivo at 75 mg/kg (Rattus norvegicus [3]): 69.1%; inhibition in vivo at 37 mg/kg (Rattus norvegicus [4]): 63.2%; ED50 (Rattus norvegicus [5]): 34.3 mg/kg; inhibition in vivo at 100 mg/kg (Mus musculus [6]): 82.5%; inhibition in vivo at 37 mg/kg (Mus musculus [7]): 53.6%; Activity (Rattus norvegicus [8]): 0.3 mm; LD50 at 24 h [9]: 745 mg/kg; selectivity ratio [10]: 20.1
11 | CC(/C=C/c1ccccc1)=N\OC(C)C(=O)NN (centres undefined) | 56.27% | 
12 | CC(/C=C/c1ccc(Cl)cc1)=N\OCC(N)=O | 50.77% | 
13 | CCOC(=O)C(C)O/N=C(C)/C=C/c1ccc(Cl)cc1 (centres undefined) | 44.52% | 
14 | COc1ccc(NC(=O)CO/N=C(C)/C=C/c2ccccc2)cc1 | 49.64% | 
15 | CC(/C=C/c1ccc(Cl)cc1)=N\OCC(=O)Nc1ccccc1 | 29.45% | 
16 | COc1ccc(/C=C/C(C)=N/OCC(=O)NN)cc1 | 24.44% | 
17 | CC(/C=C/c1ccc(Cl)cc1)=N\OC(C)C(N)=O (centres undefined) | 57.54% | 
18 | CCOC(=O)CO/N=C(C)/C=C/c1ccc(Cl)cc1 | 26.23% | 
19 | CC(/C=C/c1ccc(Cl)cc1)=N\OCC(=O)NC(C)C | 28.49% | 
20 | CC(/C=C/c1ccccc1)=N\OC(C)C(=O)NC(C)C (centres undefined) | 37.38% | 

Row | SMILES | inhibition (INH) (Rattus norvegicus [1]) | further results
21 | COc1ccc(/C=C/C(C)=N/OCC(=O)Nc2ccccc2)cc1 | 42.91% | 
22 | COc1ccc(/C=C/C(C)=N/OCC(=O)NC(C)C)cc1 | 41.68% | 
23 | CCOC(=O)C(C)O/N=C(C)/C=C/c1ccccc1 (centres undefined) | 33.2% | 
24 | CC(/C=C/c1ccccc1)=N\OC(C)C(=O)O (centres undefined) | 40.85% | 
25 | COc1ccc(/C=C/C(C)=N/OCC(=O)O)cc1 | 7.35% | 
26 | CC(/C=C/c1ccccc1)=N\OCC(=O)Nc1ccc(Cl)cc1 | 28.66% | 
27 | COc1ccc(/C=C/C(C)=N/OCC(=O)Nc2ccc(Cl)cc2)cc1 | 43.32% | 
28 | COc1ccc(NC(=O)CO/N=C(C)/C=C/c2ccc(Cl)cc2)cc1 | 48.16% | 
29 | CC(/C=C/c1ccccc1)=N\OCC(=O)NN | 29.01% | 
30 | CC(/C=C/c1ccc(Cl)cc1)=N\OC(C)C(=O)NC(C)C (centres undefined) | 42.84% | 
31 | O=C([O-])Cc1ccccc1Nc1c(Cl)cccc1Cl.[Na+] [DICLOFENAC SODIUM] |  | inhibition in vivo at 30 mg/kg (Rattus norvegicus [2]): 46%; inhibition in vivo at 50 mg/kg (Rattus norvegicus [11]): 72.1%; inhibition in vivo at 75 mg/kg (Rattus norvegicus [3]): 80.2%; ED50 (Rattus norvegicus [5]): 30.6 mg/kg; inhibition in vivo at 50 mg/kg (Mus musculus [12]): 71.1%; Activity (Rattus norvegicus [8]): 7.9 mm; inhibition (INH) (Rattus norvegicus [13]): 72.13%
32 | CC(/C=C/c1ccc(Cl)cc1)=N\OCC(=O)O | 50.57% | 
33 | COc1ccc(/C=C/C(C)=N/OC(C)C(=O)O)cc1 (centres undefined) | 45.38% | 
34 | CC(/C=C/c1ccccc1)=N\OCC(=O)Nc1ccccc1 | 35.43% | 
35 | CC(/C=C/c1ccc(Cl)cc1)=N\OC(C)C(=O)O (centres undefined) | 66.7% | inhibition in vivo at 30 mg/kg (Rattus norvegicus [2]): 45.1%; inhibition in vivo at 75 mg/kg (Rattus norvegicus [3]): 75.2%; inhibition in vivo at 45 mg/kg (Rattus norvegicus [14]): 66.7%; ED50 (Rattus norvegicus [5]): 29.9 mg/kg; inhibition in vivo at 45 mg/kg (Mus musculus [15]): 20.3%; inhibition in vivo at 100 mg/kg (Mus musculus [6]): 39.1%; Activity (Rattus norvegicus [8]): 8.1 mm; LD50 at 24 h [9]: 745 mg/kg; selectivity ratio [10]: 24.9
36 | COc1ccc(/C=C/C(C)=N/OCC(=O)Nc2ccc(OC)cc2)cc1 | 37.25% | 
37 | CCOC(=O)CO/N=C(C)/C=C/c1ccccc1 | 29.76% | 
38 | CC(/C=C/c1ccc(Cl)cc1)=N\OC(C)C(=O)NN (centres undefined) | 43.49% | 
39 | COc1ccc(/C=C/C(C)=N/OCC(N)=O)cc1 | 38.21% | 
40 | CCOC(=O)CO/N=C(C)/C=C/c1ccc(OC)cc1 | 22.14% | 
